From ChEMBL document CHEMBL4616631, “Design, synthesis and evaluation of phthalide alkyl tertiary amine derivatives as promising acetylcholinesterase inhibitors with high potency and selectivity against Alzheimer's disease” (Bioorg Med Chem, 2020)
Active and inactive are the calls of the source. The calls are words filed in the database; no cut-off is given here.

What was measured:
[1] = tested on: Mus musculus; assay: (§1) Antialzheimer activity in scopolamine-induced Kunming mouse model of memory impairment assessed as increase in latency time at 5 mg/kg/day, ig for 7 days followed by training trial at 1 hr post dose on day 6 and subsequent scopolamine challenge at 30 mins post training trial and measured post last dose by step-down passive avoidance test; assay type: functional, organism-based
Summary of the method: (§2)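 Kunming mice, 18-22 g, male and female in half, 8 per group. Dosed i.g. once daily for 7 days, vehicle 0.5% CMC-Na. Day-6 training came 1 h after dosing: a 50 V, 5 s foot shock on stepping down from the platform, in a 5 min trial. Scopolamine 2.0 mg/kg i.p. followed 30 min later; control mice got none. Step-down latency and number of shocks were counted over 5 min in the test trial 24 h after training. Mean ± SEM.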

[2] = tested on: Mus musculus; assay: as §1, with “decrease” for “increase”, “number of electric shock” for “latency time”; assay type: functional, organism-based; summary of the method: as §2
[3] = molecular target: Butyrylcholinesterase (BuChE) (Rattus norvegicus, UniProt Q9JKC1); assay: Inhibition of BuChE in rat serum at 50 uM using S-butylthiocholine iodide as substrate by Ellman's method relative to control; assay type: cell-free; details: probe S-butylthiocholine iodide
Summary of the method: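 Rat serum (25%) as BuChE source, S-butylthiocholine iodide 1 mM, DTNB 0.2%, in 0.1 mM phosphate buffer pH 7.4, 37 °C 15 min (modified Ellman); absorbance change at 405 nm. Three independent experiments, each in triplicate.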

[4] = Antioxidant activity assessed as trolox equivalent of AAPH-induced radical scavenging activity at 5 uM preincubated for 15 mins followed by AAPH addition measured every min for 90 mins by ORAC-FL assay; assay type: functional
Summary of the method: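 ORAC-FL in 75 mM phosphate buffer, pH 7.4. Sample at 5 µM was preincubated with fluorescein (150 nM final) for 15 min at 37 °C, then AAPH was added (12 mM final). Fluorescence (ex 485/em 535 nm) was read every minute for 90 min. […] Triplicate, at least three independent assays.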

[5] = molecular target: Amyloid-beta precursor protein (Homo sapiens) (UniProt P05067); assay: Inhibition of HFIP-pretreated self-induced amyloid beta (1 to 42) (unknown origin) aggregation at 25 uM measured after 24 hrs by ThT fluorescence assay relative to control
Summary of the method: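 Aβ1-42 was pretreated in HFIP for 24 h at room temperature, dried, and dissolved in DMSO to a 200 µM stock. Aβ (25 µM) was incubated with compound (25 µM) at 37 °C for 24 h. ThT was added at 5 µM in glycine-NaOH, pH 8.5. Fluorescence ex 446/em 490 nm, background-subtracted; inhibition = (1−IFi/IFc)×100. Triplicate.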

[6] = molecular target: Acetylcholinesterase (Electrophorus electricus) (UniProt O42275); assay: Inhibition of Electrophorus electricus AChE at 50 uM using […] as substrate incubated for 15 mins by Ellman's method relative to control
Summary of the method: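 Eel AChE (0.05 U/mL final) with acetylthiocholine iodide 1 mM and DTNB 0.2% in […] pH 8.0, 37 °C 15 min (modified Ellman); absorbance at 412 nm. Three independent experiments, each in triplicate.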

Amyloid-beta precursor protein (Homo sapiens), sequence (P05067 whole entry): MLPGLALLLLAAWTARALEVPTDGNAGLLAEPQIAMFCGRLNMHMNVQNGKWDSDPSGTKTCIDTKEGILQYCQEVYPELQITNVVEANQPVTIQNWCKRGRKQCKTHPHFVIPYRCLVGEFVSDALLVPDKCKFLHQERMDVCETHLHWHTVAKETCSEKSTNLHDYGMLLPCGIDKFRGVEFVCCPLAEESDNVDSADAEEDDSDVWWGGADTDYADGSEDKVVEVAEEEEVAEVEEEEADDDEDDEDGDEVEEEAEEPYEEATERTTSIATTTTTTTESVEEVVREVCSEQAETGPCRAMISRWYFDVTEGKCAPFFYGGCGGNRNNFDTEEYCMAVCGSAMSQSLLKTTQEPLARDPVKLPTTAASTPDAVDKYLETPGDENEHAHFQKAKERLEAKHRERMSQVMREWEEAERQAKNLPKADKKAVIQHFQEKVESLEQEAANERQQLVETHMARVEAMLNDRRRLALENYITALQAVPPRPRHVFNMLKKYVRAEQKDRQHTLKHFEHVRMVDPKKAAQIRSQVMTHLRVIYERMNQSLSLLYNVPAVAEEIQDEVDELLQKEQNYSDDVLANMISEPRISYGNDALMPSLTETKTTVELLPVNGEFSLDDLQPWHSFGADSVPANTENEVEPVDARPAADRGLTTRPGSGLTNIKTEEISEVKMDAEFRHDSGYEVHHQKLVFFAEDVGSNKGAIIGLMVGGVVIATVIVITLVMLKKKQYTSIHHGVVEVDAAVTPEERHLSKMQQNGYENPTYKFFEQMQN
Butyrylcholinesterase (BuChE), sequence (Q9JKC1 whole entry): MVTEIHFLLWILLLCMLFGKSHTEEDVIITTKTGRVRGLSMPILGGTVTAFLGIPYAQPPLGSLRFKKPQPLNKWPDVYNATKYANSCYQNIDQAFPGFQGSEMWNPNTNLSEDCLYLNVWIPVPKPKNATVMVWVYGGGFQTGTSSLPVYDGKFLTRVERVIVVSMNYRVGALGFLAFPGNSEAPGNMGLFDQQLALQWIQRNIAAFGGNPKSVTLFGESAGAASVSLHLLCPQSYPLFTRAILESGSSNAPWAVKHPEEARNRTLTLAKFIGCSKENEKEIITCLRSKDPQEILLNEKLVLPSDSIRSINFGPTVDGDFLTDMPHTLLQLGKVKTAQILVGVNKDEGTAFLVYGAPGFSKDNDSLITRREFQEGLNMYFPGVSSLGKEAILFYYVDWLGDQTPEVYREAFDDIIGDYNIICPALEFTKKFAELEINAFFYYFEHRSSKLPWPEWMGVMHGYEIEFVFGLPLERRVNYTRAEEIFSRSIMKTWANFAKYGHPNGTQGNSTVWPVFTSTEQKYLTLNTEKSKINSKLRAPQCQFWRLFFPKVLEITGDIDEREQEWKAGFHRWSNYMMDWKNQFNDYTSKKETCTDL
Acetylcholinesterase (Electrophorus electricus), sequence (O42275 24-633 limits assumed): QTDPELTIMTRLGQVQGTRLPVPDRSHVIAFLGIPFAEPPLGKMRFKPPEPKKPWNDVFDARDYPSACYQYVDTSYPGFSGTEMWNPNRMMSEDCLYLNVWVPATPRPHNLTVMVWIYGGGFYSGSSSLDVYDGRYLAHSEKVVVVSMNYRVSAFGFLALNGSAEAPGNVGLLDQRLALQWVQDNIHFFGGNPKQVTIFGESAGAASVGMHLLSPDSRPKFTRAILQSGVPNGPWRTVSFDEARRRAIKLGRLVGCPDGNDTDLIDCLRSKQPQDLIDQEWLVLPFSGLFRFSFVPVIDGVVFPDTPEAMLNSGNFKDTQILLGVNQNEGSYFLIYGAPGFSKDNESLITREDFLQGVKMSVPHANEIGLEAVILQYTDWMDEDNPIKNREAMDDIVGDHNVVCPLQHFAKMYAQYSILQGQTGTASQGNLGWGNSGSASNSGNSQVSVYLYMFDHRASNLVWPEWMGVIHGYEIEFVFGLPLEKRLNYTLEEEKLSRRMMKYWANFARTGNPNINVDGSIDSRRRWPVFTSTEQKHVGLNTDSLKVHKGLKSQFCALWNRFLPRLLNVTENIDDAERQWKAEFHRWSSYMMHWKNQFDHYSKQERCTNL

| SMILES | Activity [1] | Activity [2] | inhibition at 50 µM [3] | Activity [4] | inhibition [5] | inhibition [6] |
| --- | --- | --- | --- | --- | --- | --- |
| COc1cc2c(cc1OC)C(=O)C(CC1CCN(Cc3ccccc3)CC1)C2 (stereo unspecified) | inactive | inactive |  |  |  |  |
| CCCCC1OC(=O)c2ccccc21 (racemic) [RAC-3-N-BUTYLPHTHALIDE] |  |  | 2.67% | 0.21 µMequiv/µM | < 5% | < 5% |
